# Data reported in ChEMBL document CHEMBL1154716, “Synthesis of some new S-triazine based chalcones and their derivatives as potent antimicrobial agents” (2010).
# Calls of active or inactive are those of the source. The rule behind the calls is not given here.
# Key:
# Bacillus cereus [1] = experiment: Antimicrobial activity against Bacillus cereus at 10 ug/disk after 24 hrs by disk diffusion assay; type: functional
# Method in brief: (§1)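 Disc diffusion on 4 mm filter discs. Bacteria are grown overnight in LB at 28 C, then adjusted in saline to 1.0 × 10^5 cfu/ml. The suspension is mixed into top agar over peptone agar plates. Plates are incubated 24 h at 28 C, and growth-inhibition zone diameter is measured. Streptomycin and ampicillin controls are applied from a 1 mg/ml stock. Tests are done in duplicate.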
# Micrococcus flavus [2] = experiment: Antimicrobial activity against Micrococcus flavus at 10 ug/disk after 24 hrs by disk diffusion assay; type: functional; details: for zone of inhibition at 10 µg/disc: read-out: IZ; method in brief: as §1
# Staphylococcus aureus [3] = experiment: Antimicrobial activity against Staphylococcus aureus at 10 ug/disk after 24 hrs by disk diffusion assay; type: functional; method in brief: as §1
# Escherichia coli [4] = experiment: Antimicrobial activity against Escherichia coli at 10 ug/disk after 24 hrs by disk diffusion assay; type: functional; method in brief: as §1
# Pseudomonas aeruginosa [5] = experiment: Antimicrobial activity against Pseudomonas aeruginosa at 10 ug/disk after 24 hrs by disk diffusion assay; type: functional; method in brief: as §1
# Enterobacter cloacae [6] = experiment: Antimicrobial activity against Enterobacter cloacae at 10 ug/disk after 24 hrs by disk diffusion assay; type: functional; method in brief: as §1
# Salmonella typhimurium [7] = experiment: Antimicrobial activity against Salmonella Typhimurium at 10 ug/disk after 24 hrs by disk diffusion assay; type: functional, organism-based; details: Salmonella enterica subsp. enterica serovar Typhimurium; method in brief: as §1
# Listeria monocytogenes [8] = experiment: Antimicrobial activity against Listeria monocytogenes at 10 ug/disk after 24 hrs by disk diffusion assay; type: functional; method in brief: as §1
# Bacillus cereus [9] = experiment: Antimicrobial activity against Bacillus cereus at 1 umol/disk after 24 hrs by disk diffusion assay; type: functional; method in brief: as §1
# Micrococcus flavus [10] = experiment: Antimicrobial activity against Micrococcus flavus at 1 umol/disk after 24 hrs by disk diffusion assay; type: functional; method in brief: as §1
# Staphylococcus aureus [11] = experiment: Antimicrobial activity against Staphylococcus aureus at 1 umol/disk after 24 hrs by disk diffusion assay; type: functional; method in brief: as §1
# Escherichia coli [12] = experiment: Antimicrobial activity against Escherichia coli at 1 umol/disk after 24 hrs by disk diffusion assay; type: functional; method in brief: as §1
# Pseudomonas aeruginosa [13] = experiment: Antimicrobial activity against Pseudomonas aeruginosa at 1 umol/disk after 24 hrs by disk diffusion assay; type: functional; method in brief: as §1
# Enterobacter cloacae [14] = experiment: Antimicrobial activity against Enterobacter cloacae at 1 umol/disk after 24 hrs by disk diffusion assay; type: functional; method in brief: as §1
# Salmonella typhimurium [15] = experiment: Antimicrobial activity against Salmonella Typhimurium at 1 umol/disk after 24 hrs by disk diffusion assay; type: functional, organism-based; details: Salmonella enterica subsp. enterica serovar Typhimurium; method in brief: as §1
# Listeria monocytogenes [16] = experiment: Antimicrobial activity against Listeria monocytogenes at 1 umol/disk after 24 hrs by disk diffusion assay; type: functional; method in brief: as §1
# Bacillus cereus [17] = experiment: Antimicrobial activity against Bacillus cereus at 1 umol/spot after 18 hrs by TLC-bioautographic method; type: functional
# Method in brief: (§2)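 TLC bioautography. Samples are spotted on silica gel TLC plates, then sprayed with bacteria (1.0 × 10^5 cfu/ml) in tryptic soy broth. Plates are incubated 18 h at 37 C and sprayed with 3% aqueous p-iodonitrotetrazolium violet. After a further 3 h, growth is stopped with 70% EtOH. White zones on a pink background are scored as inhibition-zone diameter with standard errors.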
# Micrococcus flavus [18] = experiment: Antimicrobial activity against Micrococcus flavus at 1 umol/spot after 18 hrs by TLC-bioautographic method; type: functional; method in brief: as §2
# Staphylococcus aureus [19] = experiment: Antimicrobial activity against Staphylococcus aureus at 1 umol/spot after 18 hrs by TLC-bioautographic method; type: functional; method in brief: as §2
# Escherichia coli [20] = experiment: Antimicrobial activity against Escherichia coli at 1 umol/spot after 18 hrs by TLC-bioautographic method; type: functional; method in brief: as §2
# Pseudomonas aeruginosa [21] = experiment: Antimicrobial activity against Pseudomonas aeruginosa at 1 umol/spot after 18 hrs by TLC-bioautographic method; type: functional; method in brief: as §2
# Enterobacter cloacae [22] = experiment: Antimicrobial activity against Enterobacter cloacae at 1 umol/spot after 18 hrs by TLC-bioautographic method; type: functional; method in brief: as §2
# Salmonella typhimurium [23] = experiment: Antimicrobial activity against Salmonella Typhimurium at 1 umol/spot after 18 hrs by TLC-bioautographic method; type: functional; method in brief: as §2
# Listeria monocytogenes [24] = experiment: Antimicrobial activity against Listeria monocytogenes at 1 umol/spot after 18 hrs by TLC-bioautographic method; type: functional; method in brief: as §2
# Bacillus cereus [25] = experiment: Antimicrobial activity against Bacillus cereus after 24 hrs by microdilution technique; type: functional
# Method in brief: (§3)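 Broth microdilution in LB medium. Inoculum is 1.0 × 10^4 cfu per well, from a saline-adjusted suspension of 1.0 × 10^5 cfu/ml. Compounds are dissolved in DMSO. Incubated 24 h at 28 C. MIC is the lowest concentration with no visible growth under a binocular microscope. MBC is read by subculture into fresh broth for 72 h, with no growth taken as 99.5% kill. OD is read at 655 nm.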
# Micrococcus flavus [26] = experiment: Antimicrobial activity against Micrococcus flavus after 24 hrs by microdilution technique; type: functional; method in brief: as §3
# Staphylococcus aureus [27] = experiment: Antimicrobial activity against Staphylococcus aureus after 24 hrs by microdilution technique; type: functional; method in brief: as §3
# Escherichia coli [28] = experiment: Antimicrobial activity against Escherichia coli after 24 hrs by microdilution technique; type: functional; method in brief: as §3
# Pseudomonas aeruginosa [29] = experiment: Antimicrobial activity against Pseudomonas aeruginosa after 24 hrs by microdilution technique; type: functional; method in brief: as §3
# Enterobacter cloacae [30] = experiment: Antimicrobial activity against Enterobacter cloacae after 24 hrs by microdilution technique; type: functional; method in brief: as §3
# Salmonella typhimurium [31] = experiment: Antimicrobial activity against Salmonella Typhimurium after 24 hrs by microdilution technique; type: functional, Salmonella enterica subsp. enterica serovar Typhimurium; details: Salmonella enterica; method in brief: as §3
# Listeria monocytogenes [32] = experiment: Antimicrobial activity against Listeria monocytogenes after 24 hrs by microdilution technique; type: functional; method in brief: as §3
# [33] = Salmonella enterica subsp. enterica serovar Typhimurium
Structure (SMILES),inhibition zone (IZ) (Bacillus cereus [1]),inhibition zone (IZ) (Pseudomonas aeruginosa [5]),inhibition zone (IZ) (Enterobacter cloacae [6]),inhibition zone (IZ) (Salmonella typhimurium [7]),inhibition zone (IZ) (Listeria monocytogenes [8]),inhibition zone (IZ) (Bacillus cereus [9]),inhibition zone (IZ) (Micrococcus flavus [10]),inhibition zone (IZ) (Staphylococcus aureus [11]),inhibition zone (IZ) (Escherichia coli [12]),inhibition zone (IZ) (Pseudomonas aeruginosa [13]),inhibition zone (IZ) (Enterobacter cloacae [14]),inhibition zone (IZ) (Salmonella typhimurium [15]),inhibition zone (IZ) (Listeria monocytogenes [16]),inhibition zone (IZ) (Bacillus cereus [17]),inhibition zone (IZ) (Micrococcus flavus [18]),inhibition zone (IZ) (Staphylococcus aureus [19]),inhibition zone (IZ) (Escherichia coli [20]),inhibition zone (IZ) (Pseudomonas aeruginosa [21]),inhibition zone (IZ) (Enterobacter cloacae [22]),inhibition zone (IZ) (Listeria monocytogenes [24]) [millimeter],other results
COc1ccccc1C1CC(c2ccc(Nc3nc(Nc4ccccc4)nc(Nc4ccccc4)n3)cc2)=NN1C(C)=O (stereo not given),inactive,inactive,inactive,inactive,inactive,inactive,inactive,inactive,inactive,inactive,inactive,inactive,inactive,inactive,inactive,inactive,inactive,inactive,0.08 millimeter,0.08,inhibition zone (IZ) (Micrococcus flavus [2]): inactive; inhibition zone (IZ) (Staphylococcus aureus [3]): inactive; inhibition zone (IZ) (Escherichia coli [4]): inactive; inhibition zone (IZ) (Salmonella typhimurium [23]; [33]): inactive; MBC (Bacillus cereus [25]): 350 µM; MIC (Bacillus cereus [25]): 175 µM; MBC (Micrococcus flavus [26]): 350 µM; MIC (Micrococcus flavus [26]): 175 µM; MBC (Staphylococcus aureus [27]): 700 µM; MIC (Staphylococcus aureus [27]): 350 µM; MBC (Escherichia coli [28]): 700 µM; MIC (Escherichia coli [28]): 350 µM; MBC (Pseudomonas aeruginosa [29]): 700 µM; MIC (Pseudomonas aeruginosa [29]): 350 µM; MBC (Enterobacter cloacae [30]): 350 µM; MIC (Enterobacter cloacae [30]): 175 µM; MBC (Salmonella typhimurium [31]): 700 µM; MIC (Salmonella typhimurium [31]): 350 µM; MBC (Listeria monocytogenes [32]): 700 µM; MIC (Listeria monocytogenes [32]): 700 µM
N#Cc1c(-c2ccc([N+](=O)[O-])cc2)cc(-c2ccc(Nc3nc(Nc4ccccc4)nc(Nc4ccccc4)n3)cc2)nc1N,inactive,inactive,inactive,inactive,inactive,inactive,0.04 millimeter,inactive,inactive,inactive,inactive,inactive,inactive,inactive,0.07 millimeter,inactive,inactive,0.09 millimeter,0.09 millimeter,0.1,zone of inhibition at 10 µg/disc (Micrococcus flavus [2]): 6 mm; inhibition zone (IZ) (Staphylococcus aureus [3]): inactive; inhibition zone (IZ) (Escherichia coli [4]): inactive; inhibition zone (IZ) (Salmonella typhimurium [23]; [33]): inactive; MBC (Bacillus cereus [25]): 338 µM; MIC (Bacillus cereus [25]): 169 µM; MBC (Micrococcus flavus [26]): 676 µM; MIC (Micrococcus flavus [26]): 338 µM; MBC (Staphylococcus aureus [27]): 676 µM; MIC (Staphylococcus aureus [27]): 338 µM; MBC (Escherichia coli [28]): 676 µM; MIC (Escherichia coli [28]): 338 µM; MBC (Pseudomonas aeruginosa [29]): 676 µM; MIC (Pseudomonas aeruginosa [29]): 676 µM; MBC (Enterobacter cloacae [30]): 338 µM; MIC (Enterobacter cloacae [30]): 169 µM; MBC (Salmonella typhimurium [31]): 676 µM; MIC (Salmonella typhimurium [31]): 676 µM; MBC (Listeria monocytogenes [32]): 676 µM; MIC (Listeria monocytogenes [32]): 676 µM
CC(=O)N1N=C(c2ccc(Nc3nc(Nc4ccccc4)nc(Nc4ccccc4)n3)cc2)CC1c1cccs1 (stereo not given),inactive,inactive,inactive,inactive,inactive,inactive,inactive,inactive,inactive,inactive,inactive,inactive,inactive,0.08 millimeter,inactive,inactive,inactive,inactive,0.1 millimeter,0.08,inhibition zone (IZ) (Micrococcus flavus [2]): inactive; inhibition zone (IZ) (Staphylococcus aureus [3]): inactive; inhibition zone (IZ) (Escherichia coli [4]): inactive; inhibition zone (IZ) (Salmonella typhimurium [23]; [33]): inactive; MBC (Bacillus cereus [25]): 376 µM; MIC (Bacillus cereus [25]): 188 µM; MBC (Micrococcus flavus [26]): 376 µM; MIC (Micrococcus flavus [26]): 188 µM; MBC (Staphylococcus aureus [27]): 732 µM; MIC (Staphylococcus aureus [27]): 376 µM; MBC (Escherichia coli [28]): 376 µM; MIC (Escherichia coli [28]): 188 µM; MBC (Pseudomonas aeruginosa [29]): 732 µM; MIC (Pseudomonas aeruginosa [29]): 376 µM; MBC (Enterobacter cloacae [30]): 732 µM; MIC (Enterobacter cloacae [30]): 732 µM; MBC (Salmonella typhimurium [31]): 732 µM; MIC (Salmonella typhimurium [31]): 376 µM; MBC (Listeria monocytogenes [32]): 732 µM; MIC (Listeria monocytogenes [32]): 732 µM
Nc1nc(-c2ccc(Cl)cc2)cc(-c2ccc(Nc3nc(Nc4ccccc4)nc(Nc4ccccc4)n3)cc2)n1,inactive,inactive,inactive,inactive,inactive,inactive,0.05 millimeter,0.04,inactive,inactive,inactive,inactive,inactive,0.09 millimeter,0.07 millimeter,0.04 millimeter,0.08 millimeter,inactive,inactive,0.08,zone of inhibition at 10 µg/disc (Micrococcus flavus [2]): 9 mm; zone of inhibition at 10 µg/disc (Staphylococcus aureus [3]; read-out: IZ): 7 mm; inhibition zone (IZ) (Escherichia coli [4]): inactive; inhibition zone (IZ) (Salmonella typhimurium [23]): 0.07 millimeter; MBC (Bacillus cereus [25]): 179 µM; MIC (Bacillus cereus [25]): 89.5 µM; MBC (Micrococcus flavus [26]): 358 µM; MIC (Micrococcus flavus [26]): 179 µM; MBC (Staphylococcus aureus [27]): 358 µM; MIC (Staphylococcus aureus [27]): 179 µM; MBC (Escherichia coli [28]): 179 µM; MIC (Escherichia coli [28]): 89.5 µM; MBC (Pseudomonas aeruginosa [29]): 358 µM; MIC (Pseudomonas aeruginosa [29]): 179 µM; MBC (Enterobacter cloacae [30]): 179 µM; MIC (Enterobacter cloacae [30]): 89.5 µM; MBC (Salmonella typhimurium [31]): 358 µM; MIC (Salmonella typhimurium [31]): 179 µM; MBC (Listeria monocytogenes [32]): 716 µM; MIC (Listeria monocytogenes [32]): 358 µM
N#Cc1c(-c2ccc(Cl)cc2)cc(-c2ccc(Nc3nc(Nc4ccccc4)nc(Nc4ccccc4)n3)cc2)nc1N,inactive,inactive,inactive,inactive,inactive,inactive,0.04 millimeter,inactive,0.04 millimeter,inactive,inactive,inactive,inactive,inactive,0.07 millimeter,inactive,0.09 millimeter,0.09 millimeter,0.08 millimeter,0.08,zone of inhibition at 10 µg/disc (Micrococcus flavus [2]): 7 mm; inhibition zone (IZ) (Staphylococcus aureus [3]): inactive; zone of inhibition at 10 µg/disc (Escherichia coli [4]; read-out: IZ): 7 mm; inhibition zone (IZ) (Salmonella typhimurium [23]): 0.08 millimeter; MBC (Bacillus cereus [25]): 344 µM; MIC (Bacillus cereus [25]): 172 µM; MBC (Micrococcus flavus [26]): 344 µM; MIC (Micrococcus flavus [26]): 172 µM; MBC (Staphylococcus aureus [27]): 344 µM; MIC (Staphylococcus aureus [27]): 172 µM; MBC (Escherichia coli [28]): 344 µM; MIC (Escherichia coli [28]): 172 µM; MBC (Pseudomonas aeruginosa [29]): 688 µM; MIC (Pseudomonas aeruginosa [29]): 688 µM; MBC (Enterobacter cloacae [30]): 344 µM; MIC (Enterobacter cloacae [30]): 172 µM; MBC (Salmonella typhimurium [31]): 344 µM; MIC (Salmonella typhimurium [31]): 172 µM; MBC (Listeria monocytogenes [32]): 688 µM; MIC (Listeria monocytogenes [32]): 688 µM
